We go through one compound from ChEMBL document CHEMBL1926509, “Discovery of pyrazolo[1,5-a]pyridines as p110α-selective PI3 kinase inhibitors” (Bioorg Med Chem, 2012).

Calls of active or inactive are those of the source. The calls are words filed in the database; no cut-off is given here.

Series [1] concerns Mus musculus. In words: Toxicity in human HCT116 cells xenografted Rag1 knockout mouse assessed as mortality at 20 mg/kg, ip qd for 14 days. The conditions noted are these: in vivo, 336 h. The arrangement: dose 20 mg/kg, route intraperitoneal. The series is classed as organism-based, HCT-116. Put shortly: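 Age-matched specific pathogen-free female Rag1-/- mice bearing subcutaneous HCT-116 tumours (5 × 10⁶ cells inoculated in PBS), n = 7 per group. Drug given ip at 20 mg/kg once daily for 14 days in 7.5% DMSO/42.5% PEG-400/20% 2-hydroxypropyl-β-cyclodextrin/30% water; controls received vehicle alone. Bodyweight recorded daily; mice culled when weight loss exceeded 20% of starting weight.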

Series [2] concerns the target Phosphatidylinositol 4,5-bisphosphate 3-kinase catalytic subunit beta isoform (Homo sapiens, UniProt P42338). Briefly: Inhibition of recombinant PI3K p110beta using L-alpha-phosphatidylinositol as substrate and [gamma33P]ATP after 60 mins by thin layer chromatographic technique. Put shortly:
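In-house recombinant class Ia PI3K isoform (0.1 µg) with L-α-phosphatidylinositol substrate in lipid kinase buffer (Tris–HCl pH 7.4, NaCl, EDTA), 1% DMSO final. Started with ATP mix (5 mM MgCl₂, 100 µM ATP plus [γ-³³P]ATP), 1 h at room temperature, stopped with 1 M HCl. Lipids extracted in two steps, separated by TLC, read by phosphorimager. Nine inhibitor concentrations; IC50 averaged over two experiments.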

For series [3], the target named is Phosphatidylinositol 4,5-bisphosphate 3-kinase catalytic subunit alpha isoform (Homo sapiens, UniProt P42336, E545K). Briefly: Inhibition of recombinant PI3K p110alpha E545K mutant using L-alpha-phosphatidylinositol as substrate and [gamma33P]ATP after 60 mins by thin layer chromatographic technique.
Phosphatidylinositol 4,5-bisphosphate 3-kinase catalytic subunit alpha isoform (Homo sapiens, UniProt P42336, E545K), sequence (P42336 whole entry E545K, canonical isoform): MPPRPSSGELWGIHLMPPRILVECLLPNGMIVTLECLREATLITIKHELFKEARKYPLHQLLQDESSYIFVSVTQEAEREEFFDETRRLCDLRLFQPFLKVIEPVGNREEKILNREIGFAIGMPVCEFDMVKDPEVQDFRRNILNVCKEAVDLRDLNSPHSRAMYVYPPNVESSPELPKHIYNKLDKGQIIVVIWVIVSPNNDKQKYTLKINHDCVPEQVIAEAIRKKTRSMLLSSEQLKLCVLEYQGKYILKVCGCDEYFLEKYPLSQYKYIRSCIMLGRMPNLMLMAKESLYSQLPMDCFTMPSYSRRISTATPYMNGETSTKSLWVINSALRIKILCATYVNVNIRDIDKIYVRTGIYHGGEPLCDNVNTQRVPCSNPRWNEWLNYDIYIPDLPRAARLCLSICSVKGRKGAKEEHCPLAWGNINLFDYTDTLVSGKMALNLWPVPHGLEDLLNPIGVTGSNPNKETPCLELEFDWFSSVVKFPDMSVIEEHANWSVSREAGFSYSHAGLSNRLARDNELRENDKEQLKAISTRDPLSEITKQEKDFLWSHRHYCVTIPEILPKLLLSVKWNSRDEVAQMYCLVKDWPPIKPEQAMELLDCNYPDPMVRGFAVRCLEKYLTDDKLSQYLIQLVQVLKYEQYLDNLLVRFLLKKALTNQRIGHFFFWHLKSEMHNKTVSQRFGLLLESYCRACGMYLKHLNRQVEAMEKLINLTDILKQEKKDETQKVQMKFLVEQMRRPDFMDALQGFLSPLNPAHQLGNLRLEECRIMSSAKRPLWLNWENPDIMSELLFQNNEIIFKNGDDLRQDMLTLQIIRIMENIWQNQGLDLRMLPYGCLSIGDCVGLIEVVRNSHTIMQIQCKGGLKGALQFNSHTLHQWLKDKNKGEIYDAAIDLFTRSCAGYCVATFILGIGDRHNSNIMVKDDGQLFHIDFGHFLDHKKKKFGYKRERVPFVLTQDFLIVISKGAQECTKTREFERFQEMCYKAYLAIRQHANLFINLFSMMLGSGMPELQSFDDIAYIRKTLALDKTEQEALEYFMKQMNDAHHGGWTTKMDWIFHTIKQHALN
The target in series [4] is T1, Phosphatidylinositol 4,5-bisphosphate 3-kinase catalytic subunit alpha isoform (Homo sapiens, UniProt P42336, H1047R). In words: Inhibition of recombinant PI3K p110alpha H1047R mutant using L-alpha-phosphatidylinositol as substrate and [gamma33P]ATP after 60 mins by thin layer chromatographic technique.
T1 sequence (P42336 whole entry H1047R, canonical isoform): as the sequence (P42336 whole entry E545K, canonical isoform) above, with K545E, H1047R counted along it
The target in series [5] is Phosphatidylinositol 4,5-bisphosphate 3-kinase catalytic subunit gamma isoform (Homo sapiens, UniProt P48736). Briefly: Inhibition of PI3K p110gamma. Put shortly:
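Recombinant PI3K isoform made in-house, mixed with phosphatidylinositol substrate and inhibitor in 1% DMSO. Lipid kinase buffer (2× stock: 40 mM Tris-HCl pH 7.4, 200 mM NaCl, 1 mM EDTA). Started with ATP/MgCl₂ (5 mM)/[γ-³³P]ATP mix, 1 h at room temperature, stopped with 1 M HCl. Lipids extracted, separated by TLC and read by phosphorimager. Nine concentrations, run twice, IC50s averaged.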

The target of series [6] is Serine/threonine-protein kinase mTOR (Homo sapiens, UniProt P42345). In words: Inhibition of mTOR.
The target in series [7] is Dual specificity mitogen-activated protein kinase kinase 1 (Homo sapiens) (UniProt Q02750). Briefly: Inhibition of MKK1 assessed as residual activity at 1 uM.
Dual specificity mitogen-activated protein kinase kinase 1 (Homo sapiens), sequence (Q02750 whole entry): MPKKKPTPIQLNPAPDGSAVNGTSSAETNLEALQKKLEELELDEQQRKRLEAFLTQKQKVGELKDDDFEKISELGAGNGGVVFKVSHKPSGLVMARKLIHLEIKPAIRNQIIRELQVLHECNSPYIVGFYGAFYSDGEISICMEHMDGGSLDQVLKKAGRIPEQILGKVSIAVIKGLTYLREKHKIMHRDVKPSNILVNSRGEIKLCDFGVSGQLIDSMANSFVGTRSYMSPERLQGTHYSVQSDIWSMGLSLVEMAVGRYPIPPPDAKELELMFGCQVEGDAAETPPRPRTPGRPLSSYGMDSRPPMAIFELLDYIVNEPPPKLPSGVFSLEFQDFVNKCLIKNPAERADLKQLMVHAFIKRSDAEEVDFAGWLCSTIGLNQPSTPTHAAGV
Series [8] deals with Ribosomal protein S6 kinase alpha-1 (Homo sapiens) (UniProt Q15418). In words: Inhibition of RSK1 assessed as residual activity at 10 uM.
Ribosomal protein S6 kinase alpha-1 (Homo sapiens), sequence (Q15418 whole entry, canonical isoform): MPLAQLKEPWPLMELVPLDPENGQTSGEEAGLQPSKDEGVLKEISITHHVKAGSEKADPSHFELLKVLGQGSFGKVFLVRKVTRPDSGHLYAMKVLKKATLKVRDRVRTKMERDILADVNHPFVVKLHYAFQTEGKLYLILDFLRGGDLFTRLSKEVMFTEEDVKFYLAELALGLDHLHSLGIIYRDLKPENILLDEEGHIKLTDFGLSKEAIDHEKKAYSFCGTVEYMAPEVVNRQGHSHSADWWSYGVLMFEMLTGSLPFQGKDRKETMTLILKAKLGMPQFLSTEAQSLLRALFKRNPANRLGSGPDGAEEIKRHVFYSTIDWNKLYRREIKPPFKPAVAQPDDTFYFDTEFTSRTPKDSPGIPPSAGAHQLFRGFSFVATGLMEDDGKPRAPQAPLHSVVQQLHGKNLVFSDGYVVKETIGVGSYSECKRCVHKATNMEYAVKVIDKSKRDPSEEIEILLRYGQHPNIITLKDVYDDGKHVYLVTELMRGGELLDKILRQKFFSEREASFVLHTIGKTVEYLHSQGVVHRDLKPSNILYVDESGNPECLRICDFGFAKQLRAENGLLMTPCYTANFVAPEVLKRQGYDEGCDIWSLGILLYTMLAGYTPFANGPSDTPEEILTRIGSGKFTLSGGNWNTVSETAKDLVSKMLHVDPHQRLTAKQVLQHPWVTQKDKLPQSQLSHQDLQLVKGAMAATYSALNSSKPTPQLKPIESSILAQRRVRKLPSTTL
For series [9], the target named is T1, Phosphatidylinositol 4,5-bisphosphate 3-kinase catalytic subunit alpha isoform. Briefly: Inhibition of PI3K […] H1047R mutant-mediated PKB phosphorylation at Ser473 in human HCT116 cells after 15 mins by immunoblot analysis. The class given is cell-based, HCT-116. In short, it runs like this: (§1)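 HCT-116 cells in MEM alpha with 10% FBS and penicillin/streptomycin were seeded, grown 1 day, then serum-starved overnight. They were exposed to a range of inhibitor concentrations in DMSO (0.1% final) for 15 min, then stimulated with 500 nM insulin for 5 min. Phospho-PKB (Ser473 or Thr308) was detected by immunoblotting.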
In general terms: Immunoblotting shows a protein as a band on a membrane.

Series [10] shares this target. In words: Inhibition of PI3K […] H1047R mutant-mediated PKB phosphorylation at Thr308 in human HCT116 cells after 15 mins by immunoblot analysis. The class given is cell-based, HCT-116. Put shortly:
as §1

In series [11] the test system is Mus musculus. In words: Toxicity in human HCT116 cells xenografted Rag1 knockout mouse assessed as body weight loss at 20 mg/kg, ip qd measured after 10 days relative to untreated control. The series is classed as organism-based, HCT-116. To be noted: in vivo, 240 h. The arrangement: dose 20 mg/kg, route intraperitoneal. In short, it runs like this:
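Female specific-pathogen-free Rag1−/− mice carrying subcutaneous HCT-116 tumours, given 20 mg/kg ip daily for 14 days in a DMSO/PEG-400/hydroxypropyl-β-cyclodextrin/water vehicle; controls received vehicle; n = 7 per group. Bodyweight recorded daily; mice culled if loss exceeded 20% of starting weight.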
Background: A xenograft is tissue or cells of one species grown in another, often human tumour cells in immunodeficient mice.

The target of series [12] is Phosphatidylinositol 4,5-bisphosphate 3-kinase catalytic subunit alpha isoform (Homo sapiens, UniProt P42336). To be noted: 100 nM.
Phosphatidylinositol 4,5-bisphosphate 3-kinase catalytic subunit alpha isoform (Homo sapiens, UniProt P42336), sequence (P42336 whole entry, canonical isoform): as the sequence (P42336 whole entry E545K, canonical isoform) above, with K545E counted along it

Phosphatidylinositol 4,5-bisphosphate 3-kinase catalytic subunit beta isoform, sequence (P42338 whole entry, canonical isoform): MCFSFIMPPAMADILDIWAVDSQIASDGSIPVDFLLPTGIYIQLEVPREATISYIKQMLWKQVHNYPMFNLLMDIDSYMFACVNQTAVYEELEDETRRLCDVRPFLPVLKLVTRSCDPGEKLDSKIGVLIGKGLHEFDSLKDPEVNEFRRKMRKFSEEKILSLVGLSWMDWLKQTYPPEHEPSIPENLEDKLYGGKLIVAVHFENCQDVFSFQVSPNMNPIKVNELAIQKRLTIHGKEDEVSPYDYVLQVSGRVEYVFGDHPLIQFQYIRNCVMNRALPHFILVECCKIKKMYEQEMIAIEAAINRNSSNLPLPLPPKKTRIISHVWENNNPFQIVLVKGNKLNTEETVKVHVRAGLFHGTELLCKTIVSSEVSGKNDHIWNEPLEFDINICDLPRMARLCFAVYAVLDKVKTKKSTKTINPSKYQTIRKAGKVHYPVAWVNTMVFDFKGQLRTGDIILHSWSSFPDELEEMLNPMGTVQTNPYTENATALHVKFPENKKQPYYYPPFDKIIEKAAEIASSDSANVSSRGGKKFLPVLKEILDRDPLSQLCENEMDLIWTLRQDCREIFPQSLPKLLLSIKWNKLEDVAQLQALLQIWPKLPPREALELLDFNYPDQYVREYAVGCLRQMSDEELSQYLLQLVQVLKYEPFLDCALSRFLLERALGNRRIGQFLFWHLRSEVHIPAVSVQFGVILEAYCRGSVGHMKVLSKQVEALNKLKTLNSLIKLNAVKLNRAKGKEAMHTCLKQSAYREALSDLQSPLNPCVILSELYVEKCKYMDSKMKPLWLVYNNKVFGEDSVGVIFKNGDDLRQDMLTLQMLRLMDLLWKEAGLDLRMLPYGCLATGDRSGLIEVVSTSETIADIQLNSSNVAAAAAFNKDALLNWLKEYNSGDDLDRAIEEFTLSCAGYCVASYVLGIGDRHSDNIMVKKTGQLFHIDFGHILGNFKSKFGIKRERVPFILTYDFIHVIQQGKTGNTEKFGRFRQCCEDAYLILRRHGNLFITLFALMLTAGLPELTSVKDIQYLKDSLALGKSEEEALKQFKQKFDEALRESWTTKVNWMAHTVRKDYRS
Phosphatidylinositol 4,5-bisphosphate 3-kinase catalytic subunit gamma isoform, sequence (P48736 whole entry, canonical isoform): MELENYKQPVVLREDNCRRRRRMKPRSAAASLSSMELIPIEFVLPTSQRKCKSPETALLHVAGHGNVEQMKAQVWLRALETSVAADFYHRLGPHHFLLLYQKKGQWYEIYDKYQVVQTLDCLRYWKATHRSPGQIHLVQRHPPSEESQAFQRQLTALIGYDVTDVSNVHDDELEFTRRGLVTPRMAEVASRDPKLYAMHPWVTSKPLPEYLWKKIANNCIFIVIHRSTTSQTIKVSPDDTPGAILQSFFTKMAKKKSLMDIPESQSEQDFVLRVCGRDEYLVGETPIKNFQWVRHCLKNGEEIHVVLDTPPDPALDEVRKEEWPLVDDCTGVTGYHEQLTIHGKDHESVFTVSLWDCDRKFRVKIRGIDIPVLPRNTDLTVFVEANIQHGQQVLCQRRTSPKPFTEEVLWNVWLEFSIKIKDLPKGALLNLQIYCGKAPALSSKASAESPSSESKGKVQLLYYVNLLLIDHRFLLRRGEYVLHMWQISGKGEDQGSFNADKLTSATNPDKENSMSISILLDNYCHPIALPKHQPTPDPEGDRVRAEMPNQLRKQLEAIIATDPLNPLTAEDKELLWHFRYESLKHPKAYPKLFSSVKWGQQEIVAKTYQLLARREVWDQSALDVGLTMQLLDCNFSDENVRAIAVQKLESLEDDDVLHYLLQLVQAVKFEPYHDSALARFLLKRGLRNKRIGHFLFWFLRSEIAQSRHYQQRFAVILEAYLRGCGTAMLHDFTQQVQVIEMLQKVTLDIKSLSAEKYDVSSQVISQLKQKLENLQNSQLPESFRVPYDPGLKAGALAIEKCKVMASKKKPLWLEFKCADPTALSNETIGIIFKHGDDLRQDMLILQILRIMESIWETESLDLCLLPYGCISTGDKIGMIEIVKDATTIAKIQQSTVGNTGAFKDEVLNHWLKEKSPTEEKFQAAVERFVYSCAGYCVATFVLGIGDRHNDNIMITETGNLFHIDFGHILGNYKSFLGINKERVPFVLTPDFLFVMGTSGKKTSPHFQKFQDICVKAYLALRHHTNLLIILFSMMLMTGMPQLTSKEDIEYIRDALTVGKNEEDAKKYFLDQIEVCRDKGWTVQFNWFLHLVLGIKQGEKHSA

A word on the IC50: it is the concentration needed to halve the response being measured. In the case of `Cc1ccc([N+](=O)[O-])cc1S(=O)(=O)N(C)/N=C/c1cnn2ccc(C#N)cc12`, the Activity entry in series [1] is “Non-toxic”; in series [7] it was 10%; in series [8], 2%; in [11], 15%. Moreover, the IC50 is 0.046 µM in series [2]; 0.0007 µM in series [3]; 0.0005 µM in [4]; 0.014 µM in series [5]; 0.3 µM in series [6]; 0.023 µM in series [9]. In [10], this compound came in with an IC50 of 0.026 µM. Moreover, the inhibition result in series [12] is “inactive”.
